48 sequences from the EternaBench riboswitch data can be followed below.

The data set has as its system MS2 coat protein. As to the kind of experiment: apparent Kd, MS2 coat protein; higher = weaker binding; RNA-MaP array; FMN 200 µM where present. An outline of the steps:
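Green signal from SNAP-549-labelled MS2 coat protein was normalised to red-channel RNA signal and to the median Fmax of control clusters. The protein was titrated from 0.7 or 1.5 nM, doubling to 3 µM, without and then with constant ligand, over designs transcribed by stalled E. coli RNA polymerase on Illumina sequencing-chip clusters, in 100 mM Tris-HCl pH 7.5, 80 mM KCl, 4 mM MgCl2, BSA, DTT, yeast tRNA and Tween-20. The apparent Kd is the median of filtered per-cluster binding-curve fits.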

Setting [1] is: designed as: OFF switch for flavin mononucleotide, no ligand.
The mark [2] stands for this setting: ligand present: flavin mononucleotide, designed as: OFF switch for flavin mononucleotide.
Where [3] appears, read: designed as: ON switch for flavin mononucleotide, no ligand.
Setting [4] is: ligand present: flavin mononucleotide, designed as: ON switch for flavin mononucleotide.

Usually apparent Kd stands for the concentration giving half-maximal binding under the conditions of the assay.

As for “GGGCCCGGAGGAUAUACAAUCCCGGGUUGAAAGGCCCGGGUACAUGAGGAUCACCCAUGUAGAAGGUUGGGCCC”, the “apparent Kd” value reads like this: under setting [1], 14.2 nM; under setting [2], 17.3 nM.
For “AAGUCUGGACGAGGAUAUCAGCUGUAACUGGCGUCGACAUGAGGAUCACCCAUGUUGCUAUAGGGUGAGAAGGCGUUUGGGCAA”, the “apparent Kd” value runs as follows: under setting [3], 47.7 nM; under setting [4], 28.8 nM.
On to “AAAUACCGGUGAGGAUAUUUUUAAUAGAACUUUAUGAUAUACAUGAGGAUCACCCAUGUUACUUUAAAGAAGGCAUCGGAUAAA”, for which the “apparent Kd” value worked out at 17.5 nM under setting [1] and 15.8 nM under setting [2].
Regarding “AUGUAGUAAGGAUAUAGAAAGAAGGAGUAAGAUAGAGAGUUCUAGAAGGUACAUGAGGAUCACCCAUGUUGGAG”, the “apparent Kd” value under setting [1] amounted to 29 nM and the “apparent Kd” value under setting [2] is 26.4 nM.
Take “UGGUACUAGGGAGGAUAUGGGAAGAUACAUGAGGAUCACCCAUGUUUAAGAAUCCCGAGAGGCAACUAGAAGGCCCUAGUACCU”: the “apparent Kd” value under setting [3] amounted to 8.08 nM and the “apparent Kd” value under setting [4] came to 6.96 nM.
In the same order, the values of “ACGUUAAUUCGAGGAUAUCGGUGAUAUAAUUUACGAGAAGGCGAUAAUUGUGAUAAACUUAUAGACAUGAGGAUCACCCAUGUA” are 42.6 nM and 39.2 nM.
Consider “AAAAAAAAAAGGCAGGAUAUCCAAAAAAAAACAUGAGGAUCACCCAUGUAAAAAAAAAAAAAGUGGGAGAAGGGCCAAAAAAAAAA”, for which the “apparent Kd” value runs as follows: under setting [3], 45.3 nM; under setting [4], 15.6 nM.
Regarding “GUGUACAGAGGAUAUACUUAUGGAGUUACGAAAGUAACUUCACAUGAGGAUCACCCAUGUAGAAGGCUGUACAC”, the “apparent Kd” value is, setting by setting: under setting [1], 27.3 nM; under setting [2], 31 nM.
For “CCCAUGUUAGGAUAUAUGGAAGGGCGGACGGGCGCCCUUAGGUAGAAGGAACAUGAGGAUCACCCAUGUAAUAA”, the “apparent Kd” value under setting [1] amounted to 171 nM and the “apparent Kd” value under setting [2] stood at 161 nM.
In the same order, the values of “AAAAUGUCAGGAUAUGCGAAGGCGUCUGACAGACGAGGAUUGCAGAAGGGACAUGAGGAUCACCCAUGUAAAAA” are 50.6 nM and 126 nM.
Regarding “AUAAAGUGAGGAUAUCCAAUAUAUGACAUGAGGAUCACCCAUGUUUCCACUCGUACCUCCGGAGAAGGCACAUUUU”, the “apparent Kd” value came to 32.1 nM under setting [1] and 20.2 nM under setting [2].
In the case of “UCCCUAGAAGUAAGGAUAUGUCGAUGGCCAAUUCGAUAGAAGGUACAUGAGGAUCACCCAUGUGACCUACUGGG”, the “apparent Kd” value is 15.7 nM under setting [1] and 23.7 nM under setting [2].
As to “AGGUGAGCUCGAUGGCGACAUGAGGAUCACCCAUGUACGAUCAGAAGGGCUCGGGCAAGAAGUGGGCAGGAUAUGGUCGGUGCC”, the “apparent Kd” value under setting [1] worked out at 3.88 nM and the “apparent Kd” value under setting [2] is 4.51 nM.
The like results for “GGAUAGGACAGAGGAUAUACGUGCUAGAGAGACUAGCAAAAUUUCCUCACAUGAGGAUCACCCAUGUAGAAGGCUGUCCUAUCG” were, in that order, 16.3 nM and 432 nM.
In the same order, the values of “AGAAAUUCAGGAUAUACAUGAGGAUCACCCAUGUUUGGCGGAGGCGCCGAGAUCCCACGUAGAAGGGAAAAGAC” are 28 nM and 50.6 nM.
For the sequence “AAGCUCUGUGAGAAGGCGCCCUUUGCGGUUGGGCGAGGAUAUCACAUGAGGAUCACCCAUGUCGGUGCAUCAGACAGCGUAUAA”, the “apparent Kd” value is 215 nM under setting [1] and 40.3 nM under setting [2].
With “UUGGACGUCGUAGGAUAUGUAGGAUAUUCCUACAUGAGGAUCACCCAUGUUUACAUGGAAGAAGGACAGAAGGACGAUGUCCAU”, the “apparent Kd” value runs as follows: under setting [3], 1320 nM; under setting [4], 14.5 nM.
Consider “UGUGCUGAAGGAUAUGCGUAAGCUCGGUGACGAGCAGGUCUACAUGAGGAUCACCCAUGUAGAAGGUCAGUACU”, for which the “apparent Kd” value under setting [1] came out at 15.8 nM and the “apparent Kd” value under setting [2] was determined as 16 nM.
Regarding “UCGUAUACACAAGGAUAUCAAUGGUUUGUAGAUCCUACAUGAGGAUCACCCAUGUUUUUAUAUUGUGAGAAGGUGUAGUGUCUU”, the “apparent Kd” value reads like this: under setting [3], 620 nM; under setting [4], 564 nM.
As for “UAUAUGUGAGGAUAUCAGGUGUGCUAGCGUACUGGUACAUCUGAGAAGGCACAUGAGGAUCACCCAUGUUUCUU”, the “apparent Kd” value is, setting by setting: under setting [1], 26.3 nM; under setting [2], 88 nM.
As to “CCUCCACAUGAGGAUCACCCAUGUCAGGAUAUCGUGUGUUUUUUUUCGGUCUUGCGUGCGAGAAGGGACGUCUU”, the “apparent Kd” value runs as follows: under setting [1], 35.6 nM; under setting [2], 39.4 nM.
In the same order, the values of “CGUACUGAAGUAAGGAUAUUGUCUCGGAUACGAAACAAGAAGGUACAUGAGGAUCACCCAUGUUGACAGUACGA” are 16.6 nM and 16.7 nM.
Take “CGUGUUGACGAAGGAUAUGGAUACAUGAGGAUCACCCAUGUUUAAUUUGUGAUUUUGUUAAAGUACCAGAAGGUCGAAUACACG”: the “apparent Kd” value came to 142 nM under setting [1] and 118 nM under setting [2].
As for “CCGUAGCAAGGAUAUACAUGAGGAUCACCCAUGUGUGUCAGUGUGGGUAGACAUUAAUGUAGAAGGUGCGACUG”, the “apparent Kd” value under setting [1] amounted to 64.8 nM and the “apparent Kd” value under setting [2] came to 161 nM.
Take “AAAACAUGAGGAUCACCCAUGUAUAGAUCGAUUAUUAGGAGUGAGGAUAUGCAAGUUAUAAGGUAGCAGAAGGCACUGGGAAAA”: the “apparent Kd” value reads like this: under setting [3], 25.7 nM; under setting [4], 24.8 nM.
For the sequence “AUAUCACAAUUAGAACCAAUACGAACAUGAGGAUCACCCAUGUAGGAUAUGCUAGAAGUUGUGUUGCAGAAGGACAUAUACAUU”, the “apparent Kd” value was 7.63 nM under setting [1] and 6.63 nM under setting [2].
In the same order, the values of “AGAAACUACGAGAAGGACAUGUGGUCCUUCAGAAACAUGAGGAUCACCCAUGUAGGAUAUCGUAGUUUCAGGAUCGUGAGAUCA” are 54.4 nM and 20.8 nM.
On to “UCAAUUUUGCGAGGAUAUCGACCAUUCCUCUUUACAUGAGGAUCACCCAUGUUCUUUUUCUACAACGAGAAGGCGCUCAUAGUU”, for which the “apparent Kd” value is, setting by setting: under setting [1], 55.5 nM; under setting [2], 67.1 nM.
For “GGGAAACAUGAGGAUCACCCAUGUGAGGAUAUCGAAAAAAAAAAAAAAAAAAAAAAAACGAGAAGGCACACCGG”, the “apparent Kd” value under setting [1] came to 71 nM and the “apparent Kd” value under setting [2] turned out to be 110 nM.
For “GUGCAUACGUGAGGAUAUGUAUUAGAUAGUGGUACAGAAGGCAUGUCUGAUGACAUGAGGAUCACCCAUGUUGGCACAGUGCGC”, the “apparent Kd” value under setting [3] stood at 59.7 nM and the “apparent Kd” value under setting [4] worked out at 29.6 nM.
On to “GCAGGGUAUGAGAAGGCAUAAUUUAUCUAACCACAUGAUUACAUGAGGAUCACCCAUGUUUCCAAUGAGGAUAUCAUACCGUGC”, for which the “apparent Kd” value runs as follows: under setting [1], 8.05 nM; under setting [2], 7.54 nM.
Turning to “CGCAGGAUACAGAAGGAGUUAUUGAGAGGUUUACUAGGAUAUGUUCACAUGAGGAUCACCCAUGUCGUAUGGUUUUUUGUUGCG”, the “apparent Kd” value under setting [1] is 22.6 nM and the “apparent Kd” value under setting [2] was 16.1 nM.
Turning to “AAGAACAACCAGAAGGCAAGGCAAACAUGAGGAUCACCCAUGUAAUAUUUGAGGAUAUGGGUUCGACGUGGUCUAAAGUCAGGU”, the “apparent Kd” value under setting [3] amounted to 120 nM and the “apparent Kd” value under setting [4] was 14.1 nM.
For the sequence “AUCGGCUGGCAGAAGGGCUAUGUGAUCCGGUUUUACAUGAGGAUCACCCAUGUAGCCUCGCGCUAGCAGGAUAUGCAACGGCUG”, the “apparent Kd” value is 175 nM under setting [3] and 40.4 nM under setting [4].
Turning to “UUGCCACAUGAGGAUCACCCAUGUGAGGAUAUGGCCUGUUUGGCGUGUGCUGGCUCUGUCAGAAGGCGCGUGGG”, the “apparent Kd” value runs as follows: under setting [1], 31.8 nM; under setting [2], 37.5 nM.
“UCAACCAGCGCCGGUUGAACAUGAGGAUCACCCAUGUACUCCAGAAGGCCGCCCAAGAACGGAGUGGAGGAUAUGGAAGUUCUC”: the “apparent Kd” value under setting [3] was 75.7 nM and the “apparent Kd” value under setting [4] is 39.9 nM.
As for “CCACGUCACAUGAACAUGAGGAUCACCCAUGUAAAUUCUCAUGAGGAUAUGGAUCCUAAUUGGAUCCAGAAGGCAUGGACGUGG”, the “apparent Kd” value under setting [3] came to 842 nM and the “apparent Kd” value under setting [4] was 348 nM.
As for “UAAAAGACUAGCAAAUAGACCUUCACAUGAGGAUCACCCAUGUAGGAUAUGAGCAGAAAAUCUGCUCAGAAGGACAUGCUAGUC”, the “apparent Kd” value was 3.38 nM under setting [1] and 3.6 nM under setting [2].
Regarding “UAUAUAUAGUAAGGAUAUGUAUUUAUUUGAUAAACAGAAGGUACUGACAUGAGGAUCACCCAUGUUUUAGUGUGGGCAUGUAGA”, the “apparent Kd” value under setting [1] stood at 81.6 nM and the “apparent Kd” value under setting [2] is 131 nM.
Take “GUAUAGGACAGAGGAUAUACGUGCUAGAGAUACUAGCAAAAUUUCCUCACAUGAGGAUCACCCAUGUAGAAGGCUGUCCUAUCG”: the “apparent Kd” value by setting is: under setting [1], 17.1 nM; under setting [2], 498 nM.
Regarding “UCGUAUACACAAGGAUAUCAAUGAUUUGUGGAUCCUACAUGAGGAUCACCCAUGUUUUUAUAUUGUGAGAAGGUGUAGUGUCUU”, the “apparent Kd” value is, setting by setting: under setting [3], 507 nM; under setting [4], 684 nM.
Take “UUUGUUGUUGUGAGGAUAUCGUUGUUAUUUUGAAACGAGAAGGCACAUGAGGAUCACCCAUGUUUGUUGAUGGU”: the “apparent Kd” value stood at 43.9 nM under setting [1] and 122 nM under setting [2].
“GAUCAAAACACUCCUUACACUACAUGAGGAUCACCCAUGUAGCAGGAUAUCAUUGCUCCUCGCUGUGAGAAGGGCUACGGGCGG”: the “apparent Kd” value stood at 8.92 nM under setting [1] and 15.6 nM under setting [2].
With “UGAGCGACCACAGGAUAUACUUGGGAAGACCGAGUAGAAGGGUGGAAGAGCGUGCAGUGACAUGAGGAUCACCCAUGUGGUUGU”, the “apparent Kd” value is, setting by setting: under setting [3], 122 nM; under setting [4], 82.2 nM.
Take “UACAAUCUAUCUGAGGAUAUCAUGAAAAAAACAUGAGGAUCACCCAUGUGCAGGAAAACUGCAUAUGAGAAGGCAGAUAGAUUGA”: the “apparent Kd” value by setting is: under setting [3], 873 nM; under setting [4], 26.9 nM.
Take “ACAUGAUCAGGAUAUACAUGAGGAUCACCCAUGUAUUUCAAAAAGGGACUUUCUUAAUGUAGAAGGGAUCUUGU”: the “apparent Kd” value is, setting by setting: under setting [1], 14.7 nM; under setting [2], 33.8 nM.
For “GAAGCACAUGAGGAUCACCCAUGUAAGGAUAUACGUCUGGUCCGGCCGGACCAGUACCGUAGAAGGUACGUAAA”, the “apparent Kd” value stood at 19.1 nM under setting [1] and 23 nM under setting [2].
Turning to “CUACAUGAGGAUCACCCAUGUGCGCACUGGAUCAGUGCGCGCAGAAGGGCCAUGGAGAAAGCCAGGCAGGAUAUGCAAAGGGCU”, the “apparent Kd” value under setting [3] is 288 nM and the “apparent Kd” value under setting [4] turned out to be 226 nM.
